pEC50: −log10 of the molar value. Calls of active or inactive are those of the source. No cut-off for these calls is given here.
Experiments:
[1] = biological target: T1, Free fatty acid receptor 4 (Homo sapiens, UniProt Q5NUL3); assay: Agonist activity at human GPR120 expressed in CHO-FlpIn cells after 15 mins by DMR assay; assay type: cell-based
T1 sequence (Q5NUL3 whole entry): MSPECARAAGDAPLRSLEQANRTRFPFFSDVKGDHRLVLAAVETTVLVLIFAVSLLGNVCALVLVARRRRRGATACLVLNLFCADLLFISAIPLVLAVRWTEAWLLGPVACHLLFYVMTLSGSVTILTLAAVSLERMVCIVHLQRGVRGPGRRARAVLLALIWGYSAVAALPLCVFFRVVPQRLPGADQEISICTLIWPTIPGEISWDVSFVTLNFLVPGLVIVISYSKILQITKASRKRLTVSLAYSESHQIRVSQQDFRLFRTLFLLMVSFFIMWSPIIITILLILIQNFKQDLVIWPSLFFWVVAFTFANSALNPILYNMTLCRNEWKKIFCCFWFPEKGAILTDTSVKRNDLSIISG
Outline: (§1)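 Cryopreserved CHO FlpIn cells stably expressing human or mouse GPR120 were seeded 48 h before assay, serum-starved for 24 h, then held 2 h in HBSS/20 mM HEPES/0.01% BSA (pH 7.4) with 0.5% DMSO. DMR was read over a 10 min baseline and for 15 min after addition. Runs were in duplicate, 10 points, 16 μM to 0.8 nM final, as % of maximal control agonist.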

[2] = biological target: T2, Free fatty acid receptor 4 (Homo sapiens) (UniProt Q5NUL3); assay: Agonist activity at human GPR120 expressed in CHO-FlpIn cells after 15 mins by DMR assay relative to control; assay type: cell-based; outline: as §1
T2 sequence (whole entry): T1 sequence (Q5NUL3 whole entry)

[3] = biological target: Free fatty acid receptor 1 (Mus musculus, UniProt Q76JU9); assay: Agonist activity at mouse GPR40 expressed in HEK293 cells assessed as increase in intracellular calcium level after 5 mins by FLUO-4-AM dye-based FLIPR assay; assay type: functional, cell-based
Free fatty acid receptor 1, sequence (Q76JU9 whole entry): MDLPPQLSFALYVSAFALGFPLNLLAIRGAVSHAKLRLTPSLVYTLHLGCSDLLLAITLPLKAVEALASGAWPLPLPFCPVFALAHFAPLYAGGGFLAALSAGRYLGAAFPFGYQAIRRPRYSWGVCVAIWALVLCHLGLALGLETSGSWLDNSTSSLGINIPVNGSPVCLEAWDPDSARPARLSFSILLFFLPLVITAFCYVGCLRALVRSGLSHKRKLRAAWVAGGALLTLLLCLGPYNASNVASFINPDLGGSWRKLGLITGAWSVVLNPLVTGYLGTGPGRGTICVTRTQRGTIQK
Outline: (§2)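 HEK293s cells stably expressing mouse GPR40 were seeded 24 h before assay and loaded for 1 h with calcium 3/Fluo-4 AM in HBSS, 20 mM HEPES, 0.01% BSA, 2.5 mM probenecid, pH 7.4. FLIPR Tetra took 10 baseline reads, then read for 5 min after addition. Runs were in duplicate, 9 points, 100 μM to 7 nM final, as % of maximal eladic acid control.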

[4] = biological target: Free fatty acid receptor 1 (Mus musculus) (UniProt Q76JU9); assay: Agonist activity at mouse GPR40 expressed in HEK293 cells assessed as increase in intracellular calcium level after 5 mins by FLUO-4-AM dye-based FLIPR assay relative to control; assay type: functional, cell-based; outline: as §2
Free fatty acid receptor 1 (Mus musculus), sequence (Q76JU9 whole entry): as above

[5] = Octanol-buffer partition coefficient, log D of the compound at pH 7.4 after 30 mins by LC-UV based shake-flask method
[6] = biological target: T3, Free fatty acid receptor 4 (Mus musculus, UniProt Q7TMA4); assay: Agonist activity at mouse GPR120 expressed in CHO-FlpIn cells after 15 mins by DMR assay; assay type: cell-based; outline: as §1
T3 sequence (Q7TMA4 whole entry): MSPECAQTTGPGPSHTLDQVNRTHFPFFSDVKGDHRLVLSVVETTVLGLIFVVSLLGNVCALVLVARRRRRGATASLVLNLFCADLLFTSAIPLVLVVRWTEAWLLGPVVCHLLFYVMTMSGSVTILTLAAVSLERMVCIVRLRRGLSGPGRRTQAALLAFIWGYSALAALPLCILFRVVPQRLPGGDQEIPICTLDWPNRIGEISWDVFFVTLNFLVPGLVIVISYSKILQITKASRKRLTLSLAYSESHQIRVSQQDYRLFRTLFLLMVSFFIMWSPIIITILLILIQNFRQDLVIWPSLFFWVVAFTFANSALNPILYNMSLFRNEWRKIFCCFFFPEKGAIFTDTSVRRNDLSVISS

[7] = biological target: T4, Free fatty acid receptor 4 (Mus musculus) (UniProt Q7TMA4); assay: Agonist activity at mouse GPR120 expressed in CHO-FlpIn cells after 15 mins by DMR assay relative to control; assay type: cell-based; outline: as §1
T4 sequence (whole entry): T3 sequence (Q7TMA4 whole entry)

[8] = Protein binding in mouse plasma assessed as unbound fraction after 24 hrs by equilibrium dialysis; assay type: ADME, cell-free
[9] = Clearance in mouse at 2.5 mg/kg, iv after 24 hrs; assay type: ADME, organism-based; conditions: in vivo
[10] = Volume of distribution at steady state in mouse at 2.5 mg/kg, iv after 24 hrs; assay type: ADME, organism-based; conditions: in vivo, read-out: Vdss
[11] = Cmax in mouse at 5 mg/kg administered through oral gavage after 24 hrs; assay type: ADME, organism-based; design: dose 5 mg/kg, route oral; conditions: in vivo
[12] = Oral bioavailability in mouse at 5 mg/kg after 24 hrs; assay type: ADME, organism-based; conditions: in vivo
[13] = Ratio of drug level in mouse brain to blood at 5 mg/kg administered through oral gavage after 2 hrs; assay type: ADME, organism-based
[14] = Ratio of unbound drug level in mouse brain to blood at 5 mg/kg administered through oral gavage after 2 hrs; conditions: brain
Mus musculus = assay: Antidiabetic activity in GPR120 knockout mouse assessed as reduction in glucose excursion at 100 mg/kg administered through oral gavage 30 mins prior to glucose challenge measured after 90 mins by OGTT; assay type: functional, organism-based
Outline: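 OGTT used in-house C57BL/6J mice aged 10–11 weeks. GPR120 knockout and wild-type controls were bred in house, back-crossed onto C57BL/6J, and used at 9–10 weeks. Compound was given as a suspension: a concentrated stock was made at rt the day before and diluted on study day to the dosing concentrations.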

[15] = Ratio of unbound drug level in wild-type mouse brain to blood at 100 mg/kg administered through oral gavage 30 mins prior to glucose challenge measured after 90 mins; conditions: brain

SMILES	pEC50 [1]	Efficacy [2]	pEC50 [3]	Efficacy [4]	logD at 0.5 h [5]	further results
Cc1nn(-c2ccccn2)c2cc(-c3ccc(CCC(=O)O)cc3F)ccc12	6.22	113%	5.82	105%	2.9	–
Cc1nn(-c2ccccn2)c2cc(-c3cccc(CCC(=O)O)c3)ccc12	< 4.77	28%	< 4.00	0%	–	–
O=C(O)CCc1ccc(-c2ccc3cnn(-c4ccccn4)c3c2)cc1	6.00	114%	5.35	106%	2.4	–
Cc1nn(-c2ccccn2)c2cc(-c3ccc(CCC(=O)O)cc3)ccc12	6.19	107%	5.85	95%	–	–
Cc1ccc(-n2nc(C)c3cnc(-c4ccc([C@H]5C[C@@H]5C(=O)O)cc4)cc32)cc1	6.05	76%	< 4.00	12%	2.6	pEC50 [6]: 6.19; Efficacy [7]: 99%
O=C(O)CCc1ccc(-c2ccc3c(OCc4ccccc4)nn(-c4ccccn4)c3c2)cc1	< 4.77	2%	5.89	81%	–	–
Cc1nn(-c2ccccn2)c2cc(-c3ccc(CCC(=O)O)cc3)ncc12	5.59	78%	5.04	86%	1.6	–
Cc1nn(-c2ccccn2)c2cc(-c3ccc(CCCC(=O)O)cc3)ccc12	6.59	128%	5.68	117%	–	–
Cc1nn(-c2ccccn2)c2cc(-c3cccc(CC(=O)O)c3)ccc12	< 4.77	3%	–	–	–	–
N#Cc1cc(-c2ccc(CCC(=O)O)cc2)cc2c1cnn2-c1ccccn1	5.70	78%	4.72	113%	2.2	–
Cc1nn(-c2ccccn2)c2cc(-c3ccc(C(C)CC(=O)O)cc3)ncc12 (configuration not stated)	4.92	28%	4.21	50%	–	–
COc1cc(CCC(=O)O)ccc1-c1ccc2c(C)nn(-c3ccccn3)c2c1	6.14	82%	5.09	62%	2.4	–
Cc1nn(-c2ccccn2)c2cc(-c3ccc([C@H]4C[C@@H]4C(=O)O)cc3)ccc12 (racemic) [listing 1 of 2 here]	–	87%	–	6%	–	–
Cc1ccc(-n2nc(C)c3ccc(-c4ccc([C@H]5C[C@@H]5C(=O)O)cc4)cc32)cc1	–	100%	–	1%	–	fraction unbound at 24 h [8]: 0.0049; clearance [9]: 9.6 mL/min/kg; Vd [10]: 1.2 L/kg; Cmax [11]: 7.9 µM; bioavailability [12]: 136%; Kp at 2 h [13]: 0.82; Kp uu at 2 h [14]: 0.22; Activity (Mus musculus): inactive; pEC50 [6]: 6.29; Efficacy [7]: 91%; Kp uu at 1.5 h [15]: 0.27
Cc1cc(-c2ccc(CCC(=O)O)cc2)cc2c1cnn2-c1ccccn1	5.34	70%	5.59	82%	2.6	–
Cc1nn(-c2ccccn2)c2cc(-c3ccc([C@H]4C[C@@H]4C(=O)O)cc3)ccc12 [listing 1 of 2 here]	–	95%	–	10%	–	–

SMILES	pEC50 [1]	Efficacy [2]	pEC50 [3]	Efficacy [4]	logD at 0.5 h [5]	further results
Cc1nn(-c2ccccn2)c2cc(-c3ccc([C@H]4C[C@@H]4C(=O)O)cc3)ccc12 [listing 2 of 2 here]	6.16	–	< 4.00	–	–	–
Cc1nn(-c2ccccn2)c2cc(-c3ccc([C@H]4C[C@H]4C(=O)O)cc3)ccc12 (racemic)	< 4.77	9%	4.72	81%	–	–
CCc1nn(-c2ccccn2)c2cc(-c3ccc(CCC(=O)O)cc3)ccc12	6.12	75%	5.96	93%	3.3	–
Cc1nn(-c2ccccn2)c2cc(-c3ccc(CC(=O)O)cc3)ccc12	< 4.77	8%	–	–	–	–
C[C@H](Cc1ccc(-c2ccc3cnn(-c4ccccn4)c3c2)cc1)C(=O)O	5.37	88%	< 4.00	18%	–	–
COc1nn(-c2ccc(C)cc2)c2cc(-c3ccc([C@H]4C[C@@H]4C(=O)O)cc3)cc(F)c12	7.11	115%	< 4.00	11%	> 4.2	fraction unbound at 24 h [8]: 0.0011; clearance [9]: 0.4 mL/min/kg; Vd [10]: 0.7 L/kg; Cmax [11]: 5 µM; bioavailability [12]: 19%; Kp at 2 h [13]: 0.44; pEC50 [6]: 7.77; Efficacy [7]: 176%
Cc1nn(-c2ccccn2)c2cc(-c3ccc([C@H]4C[C@@H]4C(=O)O)cc3)ccc12 (racemic) [listing 2 of 2 here]	6.07	–	< 4.00	–	–	–
Cc1nn(-c2ccccn2)c2cc(-c3ccc(CCC(=O)O)cc3Cl)ccc12	6.15	113%	5.92	102%	3.3	–
O=C(O)CCc1ccc(-c2cc(F)c3cnn(-c4ccccn4)c3c2)cc1	6.33	100%	5.59	126%	2.8	–
COc1nn(-c2ccccn2)c2cc(-c3ccc(CCC(=O)O)cc3)ccc12	6.60	122%	5.59	96%	3.3	–
Cc1nn(-c2ccccn2)c2cc(-c3ccc(CCC(=O)O)cc3C#N)ccc12	5.62	80%	5.21	47%	2.2	–
C[C@@H](Cc1ccc(-c2ccc3cnn(-c4ccccn4)c3c2)cc1)C(=O)O	5.40	100%	5.42	31%	–	–
Cc1nn(-c2ccccn2)c2cc(-c3ccc(CC(C)(C)C(=O)O)cc3)ccc12	5.39	79%	< 4.00	18%	–	–
N#Cc1nn(-c2ccccn2)c2cc(-c3ccc(CCC(=O)O)cc3)ccc12	5.32	87%	5.70	124%	3	–
Cc1ccc(-n2nc(C)c3c(F)cc(-c4ccc([C@H]5C[C@@H]5C(=O)O)cc4)cc32)cc1	6.28	88%	< 4.00	14%	4.2	pEC50 [6]: 6.27; Efficacy [7]: 112%
Cc1nn(-c2ccccn2)c2cc(-c3ccc([C@@H]4C[C@H]4C(=O)O)cc3)ccc12	< 4.77	26%	< 4.00	2%	–	–

From ChEMBL document CHEMBL4049430, “Indazole-6-phenylcyclopropylcarboxylic Acids as Selective GPR120 Agonists with in Vivo Efficacy” (J Med Chem, 2017)
